Test results from ChEMBL document CHEMBL1135813, “Orally-effective, long-acting sorbitol dehydrogenase inhibitors: synthesis, structure-activity relationships, and in vivo evaluations of novel heterocycle-substituted piperazino-pyrimidines” (J Med Chem, 2002).

Assays:
Sorbitol dehydrogenase = biological target: T1, Sorbitol dehydrogenase (Homo sapiens, UniProt Q00796)
T1 sequence (Q00796 whole entry): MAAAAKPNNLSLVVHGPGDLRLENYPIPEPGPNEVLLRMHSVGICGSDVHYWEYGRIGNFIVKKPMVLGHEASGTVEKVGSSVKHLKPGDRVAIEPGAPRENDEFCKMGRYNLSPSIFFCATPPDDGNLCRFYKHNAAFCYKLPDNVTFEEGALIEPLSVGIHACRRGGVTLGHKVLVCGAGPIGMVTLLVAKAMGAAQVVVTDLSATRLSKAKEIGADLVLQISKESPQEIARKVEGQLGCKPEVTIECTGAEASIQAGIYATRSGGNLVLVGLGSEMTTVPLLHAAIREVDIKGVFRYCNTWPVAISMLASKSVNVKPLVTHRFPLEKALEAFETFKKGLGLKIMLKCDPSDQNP

Rattus norvegicus [1] = experiment: Concentration required for 50% ability to normalize elevated sciatic nerve fructose in reversal protocol using chronic model in streptozocin (STZ)-induced diabetic rats (in vivo); format: functional; settings: in the assay text read “90% ability” for “50% ability”
How it was run: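 Diabetes was induced in male CD Sprague-Dawley rats (175-225 g) with STZ (85 mg/kg in 0.01 M citrate, pH 4.5) by tail vein. Oral gavage was given once daily from day 8 for 5 days. Rats were killed 4 h after the last dose (day 12). Left sciatic nerve fructose was measured in perchloric acid extract by FDH/resazurin fluorescence (ex 560, em 580 nm) against standards.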

Rattus norvegicus [2] = species on record: Rattus norvegicus; experiment: Concentration required for 50% prevention of sciatic nerve fructose accumulation using acute model in streptozocin (STZ)-induced diabetic rats; format: functional
How it was run: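 STZ diabetes was induced in male CD Sprague-Dawley rats (175-225 g) with 85 mg/kg iv (citrate, pH 4.5). Oral gavage doses were given 4, 7 and 24 h after STZ, and rats were killed at 28 h. Left sciatic nerve was extracted in 6% perchloric acid and neutralized. Fructose was assayed with FDH/resazurin for 60 min at room temperature (fluorescence). ED50 is expressed as total mg/kg/day.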

Row | Compound | IC50 (Sorbitol dehydrogenase) [nM] | ED90 (Rattus norvegicus [1]) [mg/kg/day] | ED50 (Rattus norvegicus [2]) [mg/kg/day]
1 | C[C@@H](O)c1nccc(N2CCN(c3nc(C(F)(F)F)cc(C(F)(F)F)n3)CC2)n1 | 190 | – | –
2 | Cc1cc(CO)nc(N2C[C@@H](C)N(c3ccnc([C@@H](C)O)n3)[C@@H](C)C2)n1 | 100 | 1 | –
3 | C[C@@H](O)c1nccc(N2CCN(c3cnc4ccccc4n3)[C@@H](C)C2)n1 | 99 | – | –
4 | C[C@@H](O)c1nccc(N2CCN(c3cnc4ccccc4n3)CC2)n1 | 36 | > 20 | 1
5 | Cc1cc(CO)nc(N2CCN(c3ccnc([C@@H](C)O)n3)[C@H](C)C2)n1 | 170 | – | –
6 | C[C@@H](O)c1nccc(N2CCN(c3nsc4ccccc34)CC2)n1 | 12 | – | –
7 | Cc1cc(-c2ccccc2)nc(N2CCN(c3ccnc([C@@H](C)O)n3)CC2)n1 | 220 | – | –
8 | Cc1cc(C)nc(N2CCN(c3ccnc([C@@H](C)O)n3)CC2)n1 | 23 | – | 1.3
9 | OCc1nccc(N2CCN(c3nccc4ccccc34)CC2)n1 | 150 | – | –
10 | Cc1cc(CO)nc(N2CCN(c3ccnc([C@@H](C)O)n3)[C@@H](C)C2)n1 | 200 | – | –
11 | C[C@@H](O)c1nccc(N2CCN(c3nc4cccnc4o3)CC2)n1 | 32 | – | 0.5
12 | Cc1cc(N2CCN(c3ccnc(CO)n3)CC2)nc(C)n1 | 140 | – | –
13 | C[C@@H](O)c1nccc(N2CCN(c3nccc4ccccc34)CC2)n1 | 34 | – | –
14 | C[C@@H](O)c1nccc(N2CCN(c3ccnc(CCO)n3)CC2)n1 | 40 | – | 1
15 | C[C@@H](O)c1nccc(N2CCN(c3nccc(-c4ccccc4)n3)CC2)n1 | 67 | – | –
16 | C[C@@H](O)c1nccc(N2CCN(c3ccnc(CCO)n3)C[C@@H]2C)n1 | 59 | – | –
17 | C[C@@H](O)c1nccc(N2CCN(c3nc4ncccc4o3)CC2)n1 | 170 | – | –
18 | OCc1nccc(N2CCN(c3ccc4ccccc4n3)CC2)n1 | 87 | – | –
19 | C[C@@H]1CN(c2cnc3ccccc3n2)C[C@H](C)N1c1ccnc([C@@H](C)O)n1 | 180 | 1 | –
20 | Cc1nc2ccccc2nc1N1CCN(c2ccnc([C@@H](C)O)n2)CC1 | 8 | – | –
21 | Cc1cc(N2CCN(c3ccnc([C@@H](C)O)n3)CC2)nc(C)n1 | 31 | – | 5
22 | C[C@@H]1CN(c2ccnc(CCO)n2)CCN1c1ccnc([C@@H](C)O)n1 | 12 | – | –

Row | Compound | IC50 (Sorbitol dehydrogenase) [nM] | ED90 (Rattus norvegicus [1]) [mg/kg/day] | ED50 (Rattus norvegicus [2]) [mg/kg/day]
23 | C[C@@H](O)c1nccc(N2CCN(c3cnc4cc(Cl)c(Cl)cc4n3)CC2)n1 | 120 | – | –
24 | OCc1nccc(N2CCN(c3nsc4ccccc34)CC2)n1 | 64 | – | –
25 | Cc1cc(C)nc(N2CCN(c3ccnc(CO)n3)CC2)n1 | 93 | – | –
26 | C[C@@H](O)c1nccc(N2CCN(c3nc4ccncc4o3)[C@@H](C)C2)n1 | 23 | – | –
27 | C[C@@H](O)c1nccc(N2CCN(c3nc4ccccc4o3)CC2)n1 | 35 | – | 12
28 | OCc1nccc(N2CCN(c3ccnc(CO)n3)CC2)n1 | 260 | – | –
29 | Cc1cc(CO)nc(N2CCN(c3ccnc([C@@H](C)O)n3)C[C@@H]2C)n1 | 80 | 2 | –
30 | C[C@@H](O)c1nccc(N2CCN(c3nc4cnccc4o3)CC2)n1 | 80 | – | –
31 | CCc1cc(CC)nc(N2CCN(c3ccnc([C@@H](C)O)n3)CC2)n1 | 80 | – | –
32 | Cc1cc(CO)nc(N2[C@H](C)CN(c3ccnc([C@@H](C)O)n3)C[C@@H]2C)n1 | 130 | – | –
33 | C[C@@H]1CN(c2nc3ccncc3o2)C[C@H](C)N1c1ccnc([C@@H](C)O)n1 | 270 | – | –
34 | Cc1ccnc(N2CCN(c3ccnc([C@@H](C)O)n3)CC2)n1 | 110 | – | –
35 | Cc1cc(CO)nc(N2CCN(c3ccnc([C@@H](C)O)n3)C[C@H]2C)n1 | 140 | – | –
36 | Cc1cc(CO)nc(N2CCN(c3ccnc([C@@H](C)O)n3)CC2)n1 | 20 | – | 0.5
37 | C[C@@H](O)c1nccc(N2CCN(c3ccc4ccccc4n3)CC2)n1 | 44 | – | –
38 | CC(C)c1cc(C(C)C)nc(N2CCN(c3ccnc([C@@H](C)O)n3)CC2)n1 | 72 | – | –
39 | OCc1nccc(N2CCN(c3nc4ccccc4o3)CC2)n1 | 190 | – | –
40 | CN(C)S(=O)(=O)N1CCN(c2ccnc(CO)n2)CC1 | 240 | – | –
41 | C[C@@H]1CN(c2ccnc(CCO)n2)C[C@H](C)N1c1ccnc([C@@H](C)O)n1 | 10 | 2 | –
42 | C[C@@H](O)c1nccc(N2CCN(c3noc4ccccc34)CC2)n1 | 37 | – | –
43 | OCc1nccc(N2CCN(c3noc4ccccc34)CC2)n1 | 120 | – | –
44 | C[C@@H](O)c1nccc(N2CCN(c3nc4ccncc4o3)CC2)n1 | 24 | 10 | 0.5
